Laboratory results reported in ChEMBL document CHEMBL5230162 (RSC Med Chem, 2023).
In brackets after ≈: the same amount, converted by molar mass. Activity calls are given as the source filed them. The rule behind the calls is not given here.

Key:
[1] = Solubility of the compound in water incubated for 15 mins under shaking conditions by UV spectrophotometry relative to atorvastatin; assay type: physicochemical; conditions: buffer, 0.25 h
In short: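 Excess compound shaken strongly in 1 ml water for 15 min, then filtered or centrifuged. 50 μL of the saturated solution diluted into 1 mL methanol. Absorbance read at 290 nm and concentration taken from standard curves.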

[2] = Solubility of the compound in water incubated for 15 mins under shaking conditions by UV spectrophotometry; assay type: physicochemical
[3] = Binding affinity to human ASGPR assessed as equilibrium dissociation constant by surface plasmon resonance spectroscopy
[4] = biological target: T1, 3-hydroxy-3-methylglutaryl-coenzyme A reductase (Homo sapiens) (UniProt P04035); assay: Inhibition of HMG-CoA reductase (unknown origin) in neutral aqueous media
T1 sequence (whole entry): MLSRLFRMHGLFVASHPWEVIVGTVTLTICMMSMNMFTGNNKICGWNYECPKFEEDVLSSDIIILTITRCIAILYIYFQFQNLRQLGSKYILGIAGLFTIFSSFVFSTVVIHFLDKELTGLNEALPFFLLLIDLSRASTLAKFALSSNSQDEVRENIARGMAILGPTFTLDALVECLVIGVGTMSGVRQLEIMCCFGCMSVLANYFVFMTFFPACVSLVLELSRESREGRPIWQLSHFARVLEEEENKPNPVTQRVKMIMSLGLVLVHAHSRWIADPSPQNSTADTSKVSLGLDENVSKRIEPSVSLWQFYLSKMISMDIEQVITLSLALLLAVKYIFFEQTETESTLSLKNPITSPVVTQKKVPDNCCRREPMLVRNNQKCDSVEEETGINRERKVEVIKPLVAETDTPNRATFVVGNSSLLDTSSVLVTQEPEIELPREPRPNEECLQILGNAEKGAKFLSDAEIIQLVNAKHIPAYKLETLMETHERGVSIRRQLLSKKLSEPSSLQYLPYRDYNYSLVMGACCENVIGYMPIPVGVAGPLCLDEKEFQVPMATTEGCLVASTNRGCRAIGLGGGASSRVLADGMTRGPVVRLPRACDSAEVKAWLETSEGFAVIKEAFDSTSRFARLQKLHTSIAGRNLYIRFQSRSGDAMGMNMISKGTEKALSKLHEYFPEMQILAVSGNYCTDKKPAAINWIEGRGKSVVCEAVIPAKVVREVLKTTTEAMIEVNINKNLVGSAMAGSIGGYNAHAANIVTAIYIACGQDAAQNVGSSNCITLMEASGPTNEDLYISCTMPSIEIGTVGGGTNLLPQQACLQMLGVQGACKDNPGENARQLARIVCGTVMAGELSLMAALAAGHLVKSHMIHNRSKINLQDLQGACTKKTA
In short: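 HMG-CoA reductase kit assay. Compounds were 0.1 mM working solutions made from 0.01 M DMSO stocks diluted in water; 2 μL of each added per well. NADPH consumption followed as absorbance at 340 nm every 20 s for up to 10 min. Activity calculated from the NADPH extinction coefficient. Run in triplicate.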

[5] = Stability of the compound in PBS buffer at pH 7.4 measured after 24 hrs by HPLC-MS analysis; assay type: physicochemical; conditions: pH 7.4, 24 h
In short: (§1)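 Incubated at 37 °C. Aliquots taken at 0, 0.5, 1, 2, 4, 8 and 24 h and quenched in cold methanol, stored at −20 °C, centrifuged, and the supernatant analysed by HPLC-MS.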

[6] = biological target: T1, 3-hydroxy-3-methylglutaryl-coenzyme A reductase (Homo sapiens); assay: Inhibition of HMG-CoA reductase (unknown origin) in presence of cathepsin B
In short: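 Compound (40 μM final) incubated for 24 h at 37 °C with recombinant cathepsin B (30 nM final) in 0.1 M sodium acetate pH 3.6, 100 mM NaCl, 1 mM EDTA, 0.6% DMSO. 5 μL of the mixture then tested in the HMG-CoA reductase kit assay: absorbance at 340 nm every 20 s for up to 10 min, in triplicate. Controls: enzyme-only buffer and compound without protease.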

[7] = Stability of the compound in acetate buffer at pH 5 measured after 24 hrs by HPLC-MS analysis; assay type: physicochemical; conditions: pH 5, 24 h; in short: as §1
[8] = Stability of the compound in acetate buffer at pH 5 measured for 24 hrs by HPLC-MS analysis; assay type: physicochemical; conditions: pH 5, 24 h; in short: as §1

Row | SMILES | fold change (FC) [1] | solubility at 0.25 h [2] | Kd [3] | inhibition (active/not active) [4] | Stability [5] | inhibition [6] | Stability [7] | Stability [8]
1 | CC(=O)N[C@H]1[C@H](OCCNC(=O)C[C@H](O)C[C@H](O)CCn2c(-c3ccc(F)cc3)c(-c3ccccc3)c(C(=O)Nc3ccccc3)c2C(C)C)O[C@H](CO)[C@H](O)[C@@H]1O | 4 | 430 µM (≈ 346 µg/mL) | 0.069 µM |  |  |  |  | 
2 | CC(=O)N[C@H]1[C@H](OCCn2cc(COC(=O)C[C@H]3C[C@@H](CCn4c(-c5ccc(F)cc5)c(-c5ccccc5)c(C(=O)Nc5ccccc5)c4C(C)C)OC(C)(C)O3)nn2)O[C@H](CO)[C@H](O)[C@@H]1O |  | 50 µM (≈ 46.4 µg/mL) | 0.00033 µM | Active |  |  |  | 
3 | CC(=O)N[C@H]1[C@H](OCCn2cc(CNC(=O)C[C@H](O)C[C@H](O)CCn3c(-c4ccc(F)cc4)c(-c4ccccc4)c(C(=O)Nc4ccccc4)c3C(C)C)nn2)O[C@H](CO)[C@H](O)[C@@H]1O | 5 | 540 µM (≈ 478 µg/mL) | 0.161 µM | inactive | Stable | Active | Stable | 
4 | CC(=O)N[C@@H]1[C@@H](O)[C@@H](O)[C@@H](CO)O[C@H]1n1cc(COC(=O)C[C@H](O)C[C@H](O)CCn2c(-c3ccc(F)cc3)c(-c3ccccc3)c(C(=O)Nc3ccccc3)c2C(C)C)nn1 |  | 200 µM (≈ 169 µg/mL) | 0.048 µM | Active |  |  |  | Stable
5 | CC(=O)N[C@@H]1[C@@H](O)[C@@H](O)[C@@H](CO)O[C@H]1n1cc(CNC(=O)C[C@H](O)C[C@H](O)CCn2c(-c3ccc(F)cc3)c(-c3ccccc3)c(C(=O)Nc3ccccc3)c2C(C)C)nn1 | 4 | 450 µM (≈ 379 µg/mL) | 0.113 µM | inactive | Stable | Active | Stable | 
6 | CC[C@H](C)C(=O)O[C@H]1C[C@H](O)C=C2C=C[C@H](C)[C@H](CC[C@@H](O)C[C@@H](O)CC(=O)O)[C@H]21 |  |  |  |  |  | Active |  | 
7 | CC(=O)N[C@@H]1[C@@H](O)[C@@H](O)[C@@H](CO)O[C@@H]1O |  |  | 4.5 µM |  |  |  |  | 
8 | CC(=O)N[C@@H]1[C@@H](O)[C@@H](O)[C@@H](CO)O[C@H]1n1cc(COC(=O)C[C@H]2C[C@@H](CCn3c(-c4ccc(F)cc4)c(-c4ccccc4)c(C(=O)Nc4ccccc4)c3C(C)C)OC(C)(C)O2)nn1 |  | 30 µM (≈ 26.5 µg/mL) | 0.00015 µM |  |  |  |  | 
9 | CC(=O)N[C@H]1[C@H](OCCn2cc(COC(=O)C[C@H](O)C[C@H](O)CCn3c(-c4ccc(F)cc4)c(-c4ccccc4)c(C(=O)Nc4ccccc4)c3C(C)C)nn2)O[C@H](CO)[C@H](O)[C@@H]1O |  | 320 µM (≈ 284 µg/mL) | 0.079 µM |  |  |  |  | Stable
